Measured values as given in ChEMBL document CHEMBL1124622, “Synthesis and antiviral activity of 3'-C-cyano-3'-deoxynucleosides” (J Med Chem, 1989).
Converted amounts (≈) assume the structure as drawn.

What was measured:
[1] = test system: Semliki Forest virus; assay: Minimum inhibitory concentration against forest virus in Vero cell cultures; assay type: functional
How it was run: (§1)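 Confluent HeLa, Vero or primary rabbit kidney cell cultures in microtiter trays are inoculated with 100 CCID50 of virus. After 1 h adsorption, residual virus is removed and cells are incubated with varying compound concentrations. Cytopathogenicity is recorded once it is complete in untreated virus-infected controls. MIC is the concentration inhibiting virus-induced cytopathogenicity.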

[2] = test system: Vaccinia virus; assay: (§2) Minimum inhibitory concentration against Vaccinia virus in primary rabbit kidney cell cultures; assay type: functional; settings: Orthopoxvirus vaccinia; how it was run: as §1
[3] = test system: Mammalian orthoreovirus 1; assay: Minimum inhibitory concentration against reovirus in Vero cell cultures; assay type: functional; how it was run: as §1
[4] = organism: Homo sapiens; assay: Cytotoxic dose against uninfected human MT-4 cell; assay type: functional; settings: MT4, read-out: CD50 (the source's name)
How it was run: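 Cytotoxicity counterpart of the HIV assay: uninfected human MT-4 lymphocytes exposed to the compounds. CD50 is the dose that reduces viability of these uninfected cells by 50%.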

[5] = test system: Moloney murine sarcoma virus; assay: In vitro effective dose against Moloney murine sarcoma virus induced transformation of C3H embryo fibroblast cells.; assay type: functional; settings: read-out: ED50 (the source's name)
How it was run: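 C3H mouse embryo cells are seeded at 20 000 cells/mL per well and grown 24 h. They are infected with 80 foci-forming units of Moloney MSV for 90 min, then given fresh medium with varying compound concentrations. Transformation is examined microscopically after 6-7 days. ED50 is the dose giving a 50% reduction in transformation.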

[6] = In vitro minimum cytotoxic concentration in C3H embryo fibroblast cells.; assay type: functional; settings: Mus musculus
How it was run: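 Minimal cytotoxic concentration in C3H mouse embryo cells, run in the same 48-well setup as the MSV transformation assay: the concentration producing microscopically visible alteration of cell morphology.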

[7] = Minimum cytotoxic concentration in HeLa cell cultures; assay type: cell-based; settings: human, HeLa cells
[8] = test system: Sindbis virus; assay: Minimum inhibitory concentration against Sindbis virus in Vero cell cultures; assay type: functional; how it was run: as §1
[9] = Minimum cytotoxic concentration in primary rabbit kidney cell cultures; assay type: cell-based, Oryctolagus cuniculus; settings: primary rabbit kidney cells
[10] = test system: Vesicular stomatitis virus; assay: (§3) Minimum inhibitory concentration against Vesicular stomatitis virus in primary rabbit kidney cell cultures; assay type: functional; how it was run: as §1
[11] = test system: Coxsackievirus B4; assay: Minimum inhibitory concentration against Coxsackie virus B4 in Vero cell cultures; assay type: functional; settings: Enterovirus B; how it was run: as §1
[12] = test system: HeLa; assay: Minimum inhibitory concentration against Vesicular stomatitis virus in HeLa cell cultures; assay type: functional; settings: Homo sapiens; how it was run: as §1
[13] = test system: HeLa; assay: Minimum inhibitory concentration against Coxsackie virus B4 in HeLa cell cultures; assay type: functional; settings: Homo sapiens; how it was run: as §1
[14] = test system: Human immunodeficiency virus 1; assay: Effective dose against HIV-1 induced cytopathogenicity in human MT-4 cell.; assay type: functional; settings: Human immunodeficiency virus 1, MT4; read-out: ED50 (the source's name)
How it was run: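 HIV (HTLV-III_B) is taken from the culture supernatant of a persistently infected HUT-78 line. Human MT-4 lymphocytes are infected and the assay scores inhibition of virus-induced cytopathogenicity. ED50 is the dose giving 50% protection of MT-4 cells against the viral cytopathic effect.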

[15] = test system: HeLa; assay: Minimum inhibitory concentration against polio virus 1 in HeLa cell cultures; assay type: functional; settings: Homo sapiens; how it was run: as §1
[16] = Minimum cytotoxic concentration in Vero cell cultures; assay type: cell-based; settings: chlorocebus sabaeus, Vero cells
[17] = test system: Human respirovirus 3; assay: Minimum inhibitory concentration against parainfluenza 3 virus in Vero cell cultures; assay type: functional; how it was run: as §1
[18] = organism: Oryctolagus cuniculus; assay: as §2; assay type: functional; how it was run: as §1
[19] = organism: Oryctolagus cuniculus; assay: Minimum cytotoxic concentration in primary rabbit kidney cell cultures
[20] = organism: Oryctolagus cuniculus; assay: as §3; assay type: functional; how it was run: as §1
[21] = organism: Oryctolagus cuniculus; assay: Minimum inhibitory concentration against Herpes simplex virus 1(KOS) in primary rabbit kidney cell cultures; assay type: functional; how it was run: as §1
[22] = organism: Oryctolagus cuniculus; assay: Minimum inhibitory concentration against Herpes simplex virus 2 (G) in primary rabbit kidney cell cultures; assay type: functional; how it was run: as §1

| Structure (SMILES) | MIC [1] [µg/mL] | MIC [2] [µg/mL] | MIC [3] [µg/mL] | CC50 [4] [µM] | EC50 [5] [µg/mL] | MCC [6] [µg/mL] | MCC [7] [µg/mL] | MIC [8] [µg/mL] | MCC [9] [µg/mL] | MIC [10] [µg/mL] | MIC [11] [µg/mL] | MIC [12] [µg/mL] | MIC [13] [µg/mL] | EC50 [14] [µM] | MIC [15] [µg/mL] | MCC [16] [µg/mL] | MIC [17] [µg/mL] | other results |
| --- | --- | --- | --- | --- | --- | --- | --- | --- | --- | --- | --- | --- | --- | --- | --- | --- | --- | --- |
| CC(C)(C)[Si](C)(C)OC[C@H]1O[C@@H](n2cnc3c(N)ncnc32)[C@H](O[Si](C)(C)C(C)(C)C)[C@@H]1C#N | > 4 | > 4 | > 4 | 5.1 | > 1.6 | 8 | 400 | > 4 | 10 | > 4 | > 4 | 150 (≈ 297 µM) | > 200 | 2.1 | > 200 | 10 | > 4 | – |
| CC(C)(C)[Si](C)(C)OC[C@H]1O[C@@H](n2ccc(=O)[nH]c2=O)[C@H](O[Si](C)(C)C(C)(C)C)[C@@H]1C#N | > 4 | > 4 | > 4 | 6.6 | 5.6 (≈ 11.6 µM) | > 8 | > 40 | > 4 | > 10 | > 4 | > 4 | > 10 | > 10 | 3.2 | > 10 | > 10 | > 4 | – |
| Cc1cn([C@H]2C[C@H](C#N)[C@@H](CO)O2)c(=O)[nH]c1=O | > 10 | 20 (≈ 79.6 µM) | > 10 | 30 | > 16 | 80 | 200 | > 10 | 100 | > 40 | > 10 | > 100 | > 100 | > 16 | > 100 | > 10 | > 10 | – |
| N#C[C@H]1[C@@H](O)[C@H](n2ccc(=O)[nH]c2=O)O[C@@H]1CO | > 100 | > 200 | > 100 | 147 | > 200 | > 200 | > 200 | > 100 | > 200 | > 200 | > 100 | > 200 | > 200 | > 80 | > 200 | > 200 | > 100 | – |
| CC(C)(C)[Si](C)(C)OC[C@H]1O[C@@H](n2ccc(=O)[nH]c2=O)[C@H](O[Si](C)(C)C(C)(C)C)[C@H]1C#N | > 1 | > 1 | > 1 | 1.6 | 2.2 (≈ 4.57 µM) | > 3.2 | 4 | > 1 | > 4 | > 1 | > 1 | > 1 | > 4 | > 6.04 | > 4 | 4 | > 1 | – |
| N#C[C@@H]1[C@@H](O)[C@H](n2cnc3c(N)ncnc32)O[C@@H]1CO | 20 (≈ 72.4 µM) | 4 (≈ 14.5 µM) | > 100 | 2.9 | 6.6 (≈ 23.9 µM) | > 40 | 400 | 10 (≈ 36.2 µM) | 200 | > 200 | 100 (≈ 362 µM) | 150 (≈ 543 µM) | > 200 | > 1.6 | > 200 | 200 | 70 (≈ 253 µM) | – |
| Cc1cn([C@H]2C[C@@H](C#N)[C@@H](CO)O2)c(=O)[nH]c1=O | > 400 | > 400 | > 200 | > 250 | > 250 | > 250 | > 400 | > 400 | > 400 | > 400 | > 400 | > 400 | > 400 | > 250 | > 400 | > 400 | > 200 | – |
| N#C[C@@H]1[C@@H](O)[C@H](n2ccc(=O)[nH]c2=O)O[C@@H]1CO | > 200 | 4 (≈ 15.8 µM) | > 200 | > 400 | 260 (≈ 1030 µM) | 400 | > 400 | > 200 | > 200 | > 200 | > 200 | > 200 | > 200 | > 400 | > 200 | 400 | > 200 | – |
| Cc1cn(C2C=C(C#N)C(CO)O2)c(=O)[nH]c1=O (centres undefined) | > 40 | > 100 | > 40 | 24 | 191 (≈ 766 µM) | > 250 | 400 | > 100 | 200 | > 100 | > 100 | 150 (≈ 602 µM) | > 200 | > 50 | > 200 | > 100 | > 40 | – |
| N#CC1C(CO)OC(n2ccc(N)nc2=O)C1O (centres undefined) | > 100 | 40 (≈ 159 µM) | > 100 | 22.7 | 43 (≈ 170 µM) | > 200 | 100 | > 100 | > 100 | > 100 | > 100 | 70 (≈ 278 µM) | > 40 | > 10 | > 40 | 200 | > 100 | – |
| CC(C)(C)[Si](C)(C)OCC1OC(n2ccc(N)nc2=O)C(O[Si](C)(C)C(C)(C)C)C1C#N (centres undefined) | > 4 | > 4 | > 4 | 6.1 | > 1.6 | 8 | > 4 | > 4 | > 10 | > 4 | > 4 | > 1 | > 1 | > 3.2 | > 1 | 10 | > 4 | – |
| Cc1cn(C2CC(C#N)C(CO[Si](C)(C)C(C)(C)C)O2)c(=O)[nH]c1=O (centres undefined) | > 100 | > 40 | 20 (≈ 54.7 µM) | 31 | > 16 | 80 | 100 | > 100 | > 100 | > 40 | > 100 | > 40 | > 40 | > 16 | > 40 | > 100 | > 100 | – |
| Cc1cn(C2OC(CO)C(C#N)C2O)c(=O)[nH]c1=O (centres undefined) | 300 (≈ 1120 µM) | 150 (≈ 561 µM) | > 200 | 232 | > 250 | > 250 | > 400 | 150 (≈ 561 µM) | 400 | > 200 | > 100 | > 200 | > 200 | > 250 | > 200 | > 200 | > 100 | – |
| CC(=O)Nc1ccn(C2OC(CO[Si](C)(C)C(C)(C)C)C(C#N)C2O[Si](C)(C)C(C)(C)C)c(=O)n1 (centres undefined) | > 4 | > 1 | > 4 | 4.8 | 2.2 (≈ 4.21 µM) | > 3.2 | > 4 | > 4 | > 4 | > 1 | > 4 | > 1 | 2 (≈ 3.83 µM) | > 3.2 | > 4 | > 4 | > 4 | – |
| Nc1nccc2c1ncn2[C@@H]1C[C@H](CO)[C@@H](O)[C@H]1O [3-DEAZAARISTEROMYCIN A] | > 400 | 2 (≈ 7.57 µM) | 7 (≈ 26.5 µM) | – | – | – | > 400 | 300 (≈ 1140 µM) | > 400 | 0.7 (≈ 2.65 µM) | 100 (≈ 378 µM) | 1 (≈ 3.78 µM) | > 400 | – | > 400 | 400 | 4 (≈ 15.1 µM) | – |
| NC(=O)c1ncn([C@@H]2O[C@H](CO)[C@@H](O)[C@H]2O)n1 [RIBAVIRIN] | 300 (≈ 1230 µM) | – | 70 (≈ 287 µM) | – | – | – | > 200 | 70 (≈ 287 µM) | – | – | 100 (≈ 409 µM) | 20 (≈ 81.9 µM) | 70 (≈ 287 µM) | – | 70 (≈ 287 µM) | > 400 | 40 (≈ 164 µM) | MIC [18]: 10 µg/mL (≈ 40.9 µM); MCC [19]: > 400 µg/mL; MIC [20]: 300 µg/mL (≈ 1230 µM); MIC [21]: > 400 µg/mL; MIC [22]: > 400 µg/mL |
| Nc1ncnc2c1ccn2[C@@H]1O[C@H](CO)[C@@H](O)[C@H]1O [TUBERCIDIN] | > 0.1 | 0.1 (≈ 0.376 µM) | > 0.1 | – | – | – | > 0.4 | 0.2 (≈ 0.751 µM) | – | 0.07 (≈ 0.263 µM) | > 0.1 | 0.07 (≈ 0.263 µM) | 0.4 (≈ 1.5 µM) | – | 0.4 (≈ 1.5 µM) | 0.4 | > 0.1 | MCC [19]: > 0.4 µg/mL |
